Screens (PubChem)
STAT3 act: activators of IL-6 induced STAT3 signaling; 190,000 tested, 0.91% active; activation (% of control), % at 5.6 µM; U3A cells, IL-6 STAT3-luciferase reporter, luminescence; 100% = signal with IL-6 EC80 alone;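 active means activation above the screen-wide mean of compound activation plus 3 SD, cut at about 130% in these data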
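Test system: Human STAT1-deficient U3A cells with stable STAT3-luciferase reporter | Also added: Interleukin-6, 33 ng/mL | Timing: Compound pre-incubation 1 h before IL-6, then 6 h stimulation at 37 °C | Technique: Luciferase reporter luminescence | Read-out: Percent of IL-6-only median luminescence | Benchmarks: IL-6-only wells as 100% reference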
STAT1 blocker: reduces IFN-gamma driven STAT1 reporter signal; NIH 3T3 STAT1-luciferase reporter, luminescence; inhibition, % at 5.5 µM; 200,000 tested, 0.35% active; AID 920;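 active means inhibition above a set limit, the mean inhibition across all tested compounds plus 3 SD, cut at about 34% in these data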
STAT3 blocker: inhibitors of IL-6 induced STAT3 signaling. U3A cells, IL-6 STAT3-luciferase reporter, luminescence; host cell line lacks STAT1. inhibition, % at 5.5 µM. 190,000 tested, 0.89% active;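 active means inhibition above the mean inhibition across all screened compounds plus 3 SD, cut at about 44% in these data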
STAT1 act: activators of IFN-gamma induced STAT1 signaling. NIH 3T3 STAT1-luciferase reporter, luminescence; 100% = IFN-gamma alone, no compound. activation (% of control), % at 5.5 µM. 200,000 tested, 2.6% active. AID 932;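 active means activation above the screen-wide mean activation plus 3 SD, cut at about 130% in these data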
Hits are given with their value; – = inactive; · = no result shown. This is a sample that favours compounds with a hit; in the whole collection about 4.3% have one here.

SMILES | STAT3 act | STAT1 blocker | STAT3 blocker | STAT1 act
O=C(O)CCCN=CC1=C(O)CNC1=O | – | – | – | –
Cc1ccc(NC(=O)C2CCCN2S(=O)(=O)c2ccc3c(c2)n(C)c(=O)c(=O)n3C)cc1C (centres undefined) | – | – | – | –
CC(=O)c1ccc(N=c2scc(C)n2C(C)C)cc1 | – | – | – | –
Cc1ccc(C(=O)Nc2ncc(C)s2)o1 | – | – | – | 134.8
O=S(=O)(c1cccc(-c2nc3ccccc3s2)c1)N1CCCC1 | – | – | – | –
CCS(=O)(=O)N1Cc2ccccc2CC1C(=O)Nc1nc(C)cs1 (centres undefined) | – | – | – | 134
Cc1ccc(C(=O)N/N=C/c2ccc3c(c2)OCO3)o1 | – | – | – | 137.5
CCC(CC)c1nnc(NC(=O)C2=NNC(=O)CC2)s1 | – | – | – | –
CC1CCC/C(=N/Nc2nc3ccccc3s2)C1 (centres undefined) | – | – | – | 138
O=C(CCNC(=O)Cn1ccc2ccccc2c1=O)NCC1CCCC1c1ccccc1 (centres undefined) | – | – | – | –
Cc1nc(NC(=O)Nc2ccc(Cl)cc2)sc1C | – | – | – | 143
CC(=O)c1ccc(NC(=O)Nc2ccc(Cl)cc2)cc1 | – | – | – | 133
O=C(Nc1ccccc1C(=O)NCc1ccccc1)c1ccccc1Br | – | – | – | –
CC(=O)Nc1cccc(-c2nc3ccccc3s2)c1 | – | – | – | 147.5
Cc1cc(C)c(C)c(OCCCN(C)C)c1 | – | – | – | –
Cc1ccc(OCCn2c(=O)n(C)c3ccccc32)cc1 | – | – | – | 150
CC(=O)Nc1ccc(/C=N/Nc2nc3ccccc3[nH]2)cc1 | – | – | – | –
NNC(=O)[C@@H]1C[C@@H]1c1ccccc1 | – | – | – | –
CCOc1ccc(NC(=O)COC(=O)C23CC4CC(CC(C4)C2)C3)c([N+](=O)[O-])c1 | – | – | – | –
CC(C)(C)CC(=O)Nc1nnc(-c2cccs2)s1 | – | – | – | 140.2
COc1cccc2cc(-c3ccccc3)c(=O)oc12 | – | – | – | 142
COCCN(C(=O)CSc1nnc(Nc2ccccc2F)s1)c1c(N)n(Cc2ccccc2)c(=O)[nH]c1=O | – | – | – | –
CN(C)c1nc(SCCOC(=O)Nc2ccccc2)nc(N(C)C)n1 | – | – | – | –
COc1cccc(C(=O)Nc2ccc(C)cc2)c1 | – | – | – | 134
CC1CCCCN1C(=O)C1CC(c2ccc(F)cc2)=NO1 (centres undefined) | – | – | – | 136.2
SMILES | STAT3 act | STAT1 blocker | STAT3 blocker | STAT1 act
CCOC(=O)c1cnc(Nc2nc3ccccc3o2)nc1C | – | 45 | 96 | –
O=C(NCC1CCCO1)C1CC(c2ccccc2Cl)=NO1 (centres undefined) | – | – | – | –
Cc1cc(N)n2nc(-c3ccccc3)cc2n1 | – | – | – | 145.9
c1ccc(Nc2scc(-c3ccccc3)[n+]2Cc2ccco2)cc1 | – | – | – | 143
COc1ccccc1OCC(=O)N/N=C1/C=C(C)CC1 | – | – | – | –
CCNc1nc(NC(C)(C)C)nc(SCC(N)=O)n1 | – | – | – | –
CC1=C(C#N)C(NC(=O)c2cccc(Cl)c2)(C(F)(F)F)C(=O)N1 (centres undefined) | – | – | – | –
Cc1cc(C)nc(Nc2n[nH]c(-c3ccccc3C)n2)n1 | – | – | – | 135
CC(/C=N/N1CCN(c2ccccc2)CC1)=C\c1ccco1 | – | – | – | 138
CCCCNS(=O)(=O)c1ccc(NC(=O)C(Sc2ccccc2)c2ccccc2)cc1 (centres undefined) | – | – | – | –
O=C1NC2(CCCCC2)C(=O)N1/N=C/c1ccccc1Br | – | – | – | 131
COc1ccc2c(c1)CCc1c(C(=O)NCc3ccco3)noc1-2 | – | – | – | 129.2
CN(C)/C=C/C(=O)c1cnc(-c2ccccc2)s1 | – | – | – | 131.4
Cc1oc(-c2cc(F)cc(F)c2)nc1CN1CCSCC1 | – | – | – | –
Cc1ccc(-c2nn(-c3ccccc3)cc2C(=O)Nc2ccc(C(=O)O)cc2)cc1 | – | – | – | 130
O=C(Nc1ccccc1)c1ccccc1C(=O)N1CCCCC1 | – | – | – | –
Cn1c(Cc2ccccc2)nnc1SCC(=O)NCCc1ccccc1 | – | – | – | –
CCOC(=O)c1ccccc1N/C=C/C(=O)c1ccccc1 | – | – | – | –
Cc1ccc(NC(=O)c2cc(C)on2)cc1 | – | – | – | 130
O=C(O)C1=C[C@H](c2csc3ccccc23)C[C@H](OCCCCO)O1 | · | – | · | –
CN(C)S(=O)(=O)c1ccc(C(=O)N2CCN(S(=O)(=O)c3cccs3)CC2)cc1 | – | – | – | –
CC(=O)c1ccc(NC(=O)Nc2ccncc2)cc1 | – | – | – | –
CC(=O)Nc1ccc(NC(=O)c2ccccc2S(=O)(=O)c2ccc([N+](=O)[O-])cc2)cc1 | – | – | – | –
CN(C)/C=C/C(=O)c1ccc(Cl)s1 | – | – | – | –
O=c1c2ccccc2ncn1CCCCOc1ccc(Br)cc1 | – | – | – | –
SMILES | STAT3 act | STAT1 blocker | STAT3 blocker | STAT1 act
Cc1ccc(C)c(-n2c(-c3csc(C)c3C)n[nH]c2=S)c1 | – | – | – | –
CC(C)S(=O)(=O)N1CCCC(C(=O)c2cccc(Cl)c2)C1 (centres undefined) | – | – | – | –
CC(C)OC(=O)CSc1nc2cc3c(cc2cc1C#N)OCO3 | – | – | – | –
COc1ccc(N=c2oc3ccccc3cc2C(=O)Nc2ccccn2)cc1OC | – | – | – | 137
CCC(=O)Nc1cccc(-c2nc3ccccc3o2)c1 | – | – | – | –
Cn1cccc1C(=O)Nc1nc(-c2ccccn2)cs1 | – | – | – | 135.3
CC(=O)Nc1cc(OC(C)=O)c2nonc2c1OC(C)=O | – | 95 | – | –
CN(C)c1ccc(N/C=C/C(=O)c2ccccc2)cc1 | – | 45 | 84 | –
O=C(NCCSc1ccccc1)c1ccccc1 | – | – | – | 142.2
COc1cccc(C(=O)/C=C/Nc2ccc(NC(C)=O)cc2)c1 | – | – | – | 136
Clc1ccc(-c2nnc(SCc3ccon3)o2)c(Cl)c1 | – | – | – | 141
C/C(=N\NC(=O)Cc1cccc2ccccc12)c1ccncc1 | – | – | – | –
COc1ccccc1-c1nnc(SCc2nc3ccccc3s2)n1C | – | – | – | –
O=C(Cn1cncn1)c1ccc(F)cc1F | – | – | – | –
OC1CCN(c2c3c(nc4cc(-c5ccc(F)cc5)nn24)CCC3)CC1 | – | – | – | –
Cc1ccccc1OCC(=O)Nc1ccc2c(c1)OCO2 | – | – | – | –
O=C1c2ccccc2C(=O)N1CCSc1ccccc1 | – | – | – | 138
C(=N\Nc1ncnc2nc[nH]c12)/c1cccs1 | – | – | – | 134
Clc1ccc(C2=NNC(=NCC3CCCO3)SC2)cc1 (centres undefined) | – | – | – | –
